Laboratory results reported in ChEMBL document CHEMBL5154715, “Phenolic Lipids Derived from Cashew Nut Shell Liquid to Treat Metabolic Diseases” (J Med Chem, 2022).
pEC50: −log10 of the molar value. Calls of active or inactive are those of the source. The calls are words filed in the database; no cut-off is given here.

What was measured:
[1] = biological target: T1, Peroxisome proliferator-activated receptor alpha (Homo sapiens) (UniProt Q07869); assay: Agonist activity at human PPARalpha transfected in HEK293 cells assessed as relative luciferase unit at 50 uM measured after 16 hrs by luciferase reporter gene assay; type: cell-based; conditions: filed as agonist
T1 sequence (whole entry): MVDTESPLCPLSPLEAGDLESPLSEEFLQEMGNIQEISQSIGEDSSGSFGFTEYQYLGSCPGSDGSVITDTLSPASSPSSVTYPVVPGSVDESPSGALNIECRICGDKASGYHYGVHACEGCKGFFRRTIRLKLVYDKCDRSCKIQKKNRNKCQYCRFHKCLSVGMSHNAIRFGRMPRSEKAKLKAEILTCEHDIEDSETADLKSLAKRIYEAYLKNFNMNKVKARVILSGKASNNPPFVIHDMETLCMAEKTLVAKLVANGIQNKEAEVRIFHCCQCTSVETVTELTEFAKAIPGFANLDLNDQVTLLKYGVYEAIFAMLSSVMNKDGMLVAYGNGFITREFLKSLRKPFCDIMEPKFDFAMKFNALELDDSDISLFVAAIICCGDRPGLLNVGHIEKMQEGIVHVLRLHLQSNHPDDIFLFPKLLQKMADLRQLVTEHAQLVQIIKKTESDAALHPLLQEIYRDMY
Method in brief: (§1)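 GAL4-hPPAR (α or γ) plus UAS-luciferase and β-galactosidase transiently co-transfected into HEK293 cells, then treated with 50 μM compound for 16 h. RLU = luciferase/β-galactosidase × time, vehicle (DMSO) set to 1. Mean ± SD, N = 3; one-way ANOVA with Holm–Šidák vs vehicle.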

[2] = biological target: T2, Peroxisome proliferator-activated receptor gamma (Homo sapiens) (UniProt P37231); assay: Agonist activity at human PPARgamma transfected in HEK293 cells assessed as relative luciferase unit at 50 uM measured after 16 hrs by luciferase reporter gene assay; type: cell-based; conditions: filed as agonist; method in brief: as §1
T2 sequence (whole entry): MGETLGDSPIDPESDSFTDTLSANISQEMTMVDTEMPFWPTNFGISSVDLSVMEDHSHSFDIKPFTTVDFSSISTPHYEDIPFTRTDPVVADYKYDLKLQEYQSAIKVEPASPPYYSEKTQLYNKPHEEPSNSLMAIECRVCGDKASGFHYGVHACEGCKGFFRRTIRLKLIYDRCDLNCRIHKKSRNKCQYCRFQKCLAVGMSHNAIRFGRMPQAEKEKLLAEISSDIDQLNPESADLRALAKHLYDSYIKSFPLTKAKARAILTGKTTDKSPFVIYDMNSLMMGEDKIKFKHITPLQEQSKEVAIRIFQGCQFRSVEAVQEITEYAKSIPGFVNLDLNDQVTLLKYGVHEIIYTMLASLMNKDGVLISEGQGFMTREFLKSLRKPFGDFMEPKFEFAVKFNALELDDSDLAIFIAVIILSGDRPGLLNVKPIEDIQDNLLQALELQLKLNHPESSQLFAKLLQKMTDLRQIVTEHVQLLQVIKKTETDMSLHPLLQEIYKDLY

[3] = biological target: T3, Peroxisome proliferator-activated receptor alpha (Homo sapiens, UniProt Q07869); assay: Agonist activity at human PPARalpha expressed in HEK293 cells by luciferase/beta-galactosidase reporter gene assay; type: cell-based
T3 sequence (Q07869 whole entry): T1 sequence (whole entry)
Method in brief: (§2)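 HEK293 cells in charcoal-stripped FBS, calcium phosphate co-transfected with GAL4-hPPAR LBD fusion, UAS-luciferase and β-galactosidase. Ligand added 6–8 h post transfection, full dose–response, harvested 14–16 h later. Luciferase normalized to β-galactosidase.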

[4] = biological target: T4, Peroxisome proliferator-activated receptor gamma (Homo sapiens, UniProt P37231); assay: Agonist activity at human PPARgamma expressed in HEK293 cells by luciferase/beta-galactosidase reporter gene assay; type: cell-based; method in brief: as §2
T4 sequence (P37231 whole entry): T2 sequence (whole entry)

[5] = biological target: T1, Peroxisome proliferator-activated receptor alpha (Homo sapiens); assay: Agonist activity at human PPARalpha expressed in HEK293 cells assessed as maximal activity by luciferase/beta-galactosidase reporter gene assay relative to GW7647; type: cell-based; method in brief: as §2
[6] = biological target: T5, Peroxisome proliferator-activated receptor alpha (Mus musculus) (UniProt P23204); assay: Agonist activity at human PPARalpha in mouse hepatocytes assessed as induction of fabp1 mRNA expression at 50 uM incubated for 16 hrs by quantitative real-time PCR analysis; type: cell-based; conditions: Hepatocyte, filed as agonist
T5 sequence (whole entry): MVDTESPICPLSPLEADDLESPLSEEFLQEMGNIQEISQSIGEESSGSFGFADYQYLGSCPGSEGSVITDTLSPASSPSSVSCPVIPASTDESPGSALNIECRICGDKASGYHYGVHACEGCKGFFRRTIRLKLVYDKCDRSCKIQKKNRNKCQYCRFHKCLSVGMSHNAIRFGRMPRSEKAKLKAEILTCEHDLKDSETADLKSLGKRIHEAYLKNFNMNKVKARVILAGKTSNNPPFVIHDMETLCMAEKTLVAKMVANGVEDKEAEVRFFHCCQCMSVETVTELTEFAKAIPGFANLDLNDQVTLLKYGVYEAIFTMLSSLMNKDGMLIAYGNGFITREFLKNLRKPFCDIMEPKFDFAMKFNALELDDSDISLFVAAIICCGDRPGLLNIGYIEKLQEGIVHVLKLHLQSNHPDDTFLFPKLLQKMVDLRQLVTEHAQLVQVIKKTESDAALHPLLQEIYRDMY
Method in brief: (§3)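 Collagenase-perfused mouse primary hepatocytes from WT mice, plated 2 h in attachment medium, overnight in M199 with 5% charcoal-stripped FBS and 1 nM insulin. Treated next day in serum-free M199 with 50 μM compound for 16 h. RNA qPCR (SYBR Green), comparative Ct method.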

[7] = biological target: T5, Peroxisome proliferator-activated receptor alpha (Mus musculus); assay: Agonist activity at human PPARalpha in mouse hepatocytes assessed as induction of cd36 mRNA expression at 50 uM incubated for 16 hrs by quantitative real-time PCR analysis; type: cell-based; conditions: Hepatocyte, filed as agonist; method in brief: as §3
[8] = biological target: T5, Peroxisome proliferator-activated receptor alpha (Mus musculus); assay: Agonist activity at human PPARalpha in mouse hepatocytes assessed as induction of Pdk4 mRNA expression at 50 uM incubated for 16 hrs by quantitative real-time PCR analysis; type: cell-based; conditions: Hepatocyte, filed as agonist; method in brief: as §3
[9] = biological target: T6, Peroxisome proliferator-activated receptor delta (Homo sapiens) (UniProt Q03181)
T6 sequence (whole entry): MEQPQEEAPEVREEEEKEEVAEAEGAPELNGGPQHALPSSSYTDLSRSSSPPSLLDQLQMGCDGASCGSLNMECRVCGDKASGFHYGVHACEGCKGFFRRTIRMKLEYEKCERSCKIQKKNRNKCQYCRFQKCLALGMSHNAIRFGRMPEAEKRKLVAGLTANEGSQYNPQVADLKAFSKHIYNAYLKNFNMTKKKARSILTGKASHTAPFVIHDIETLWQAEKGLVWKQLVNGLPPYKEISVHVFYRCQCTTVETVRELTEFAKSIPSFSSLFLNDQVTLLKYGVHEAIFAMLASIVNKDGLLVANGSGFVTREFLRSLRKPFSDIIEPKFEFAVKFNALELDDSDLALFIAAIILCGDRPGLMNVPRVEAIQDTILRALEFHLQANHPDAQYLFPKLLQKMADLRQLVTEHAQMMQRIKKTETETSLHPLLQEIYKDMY

[10] = biological target: T7, Peroxisome proliferator-activated receptor gamma (Mus musculus) (UniProt P37238); assay: Agonist activity at human PPARgamma in mouse 3T3-L1 cells assessed as induction of Glut4 mRNA expression at 25 uM incubated for 11 days by quantitative real-time PCR analysis; conditions: filed as agonist, time 11.0 day
T7 sequence (whole entry): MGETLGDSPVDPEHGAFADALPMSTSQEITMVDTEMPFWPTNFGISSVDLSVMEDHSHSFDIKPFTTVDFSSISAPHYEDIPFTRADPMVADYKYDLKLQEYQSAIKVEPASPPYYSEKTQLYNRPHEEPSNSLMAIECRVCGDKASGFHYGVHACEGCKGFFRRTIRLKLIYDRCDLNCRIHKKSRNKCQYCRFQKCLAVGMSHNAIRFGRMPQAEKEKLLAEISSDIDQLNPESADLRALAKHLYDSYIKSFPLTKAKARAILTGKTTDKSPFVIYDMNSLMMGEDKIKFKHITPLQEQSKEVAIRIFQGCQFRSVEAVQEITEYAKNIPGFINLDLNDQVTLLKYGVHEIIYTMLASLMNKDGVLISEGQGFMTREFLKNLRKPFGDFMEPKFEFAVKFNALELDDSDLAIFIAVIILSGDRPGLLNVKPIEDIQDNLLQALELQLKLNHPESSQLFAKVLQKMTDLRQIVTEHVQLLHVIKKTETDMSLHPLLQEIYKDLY

[11] = biological target: T7, Peroxisome proliferator-activated receptor gamma (Mus musculus); assay: Agonist activity at human PPARgamma in mouse 3T3-L1 cells assessed as induction of Adipoq-mRNA expression at 25 uM incubated for 11 days by quantitative real-time PCR analysis; conditions: filed as agonist, time 11.0 day
[12] = biological target: T2, Peroxisome proliferator-activated receptor gamma (Homo sapiens); assay: Agonist activity at human PPARgamma expressed in HEK293 cells assessed as maximal activity by luciferase/beta-galactosidase reporter gene assay relative to rosiglitazone; type: cell-based; method in brief: as §2
[13] = biological target: T5, Peroxisome proliferator-activated receptor alpha (Mus musculus); assay: Agonist activity at human PPARalpha in mouse hepatocytes assessed as induction of Fgf21 mRNA expression at 50 uM incubated for 16 hrs by quantitative real-time PCR analysis; type: cell-based; conditions: Hepatocyte, filed as agonist; method in brief: as §3
[14] = Metabolic stability in C57BL/6 mouse liver microsomes assessed as half life; type: ADME, Microsome; conditions: time 2 min
[15] = Metabolic stability in C57BL/6 mouse liver microsomes assessed as parent compound remaining incubated for 120 mins; type: ADME, Microsome; conditions: read-out: Stability
[16] = biological target: T7, Peroxisome proliferator-activated receptor gamma (Mus musculus); assay: Agonist activity at human PPARgamma in mouse 3T3-L1 cells assessed as induction of adipogenic differentiation at 25 uM measured after 11 days by Oil Red O staining analysis; type: cell-based; conditions: filed as agonist, time 11.0 day
Method in brief: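 3T3-L1 cells differentiated for 11 days (IBMX/dexamethasone/insulin induction, then insulin, then maintenance medium) with 25 μM compound or 10 μM rosiglitazone from day 0. Cells formalin-fixed and stained with 0.6% Oil Red O. Lipid quantified spectrophotometrically after dye extraction.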

[17] = biological target: T1, Peroxisome proliferator-activated receptor alpha (Homo sapiens); assay: Stabilization of human PPARalpha LBD assessed as change in melting temperature at 25 uM by thermal shift assay
Method in brief: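 Purified hPPAR LBD at 1 mg/mL (∼25 μM) with ligand (α-LBD at 25 μM; γ- and δ-LBD at 50 μM). Static light scattering at 473 nm from 25 to 70 °C in 0.5 °C steps, 1 °C/min. Tm from four-parameter fit; ΔTm relative to DMSO; mean ± SEM, N = 3.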

[18] = biological target: T2, Peroxisome proliferator-activated receptor gamma (Homo sapiens); assay: Stabilization of human PPARgamma LBD assessed as change in melting temperature at 50 uM by thermal shift assay
[19] = biological target: T6, Peroxisome proliferator-activated receptor delta (Homo sapiens); assay: Stabilization of human PPARdelta LBD assessed as change in melting temperature at 50 uM by thermal shift assay

SMILES | Emax [5] [%] | Activity [8] | Activity [1] | Activity [2] | pEC50 [3] | pEC50 [4] | Activity [7] | EC50 ([9]; HEK293, filed as agonist) [µM] | also measured
CCCCCC/C=C\CCCCCCCc1cccc(OCC(=O)OCC)c1 | 30 | Active | Active | Active | 5.36 | < 4.30 | Active | 7.1 | Activity [6]: Active; Activity [10]: Active; Activity [11]: Active
CCCCCC/C=C\CCCCCCCc1cccc(OC(C)(C)C(=O)OCC)c1 | 30 | – | Active | Active | 4.17 | < 4.30 | Active | – | Activity [6]: Active; EC50 ([9]; HEK293): > 100 µM
CCCCCCCCCCCCCCCc1cccc(OCC(=O)OCC)c1 | 30 | – | Active | Active | – | 4.54 | – | – | half-life [14]: 1.1 h; remaining at 2 h [15]: 28%; Activity [16]: Active; Emax [12]: 30%; ΔTm [17]: -4.5 °C; EC50 ([9]; HEK293): > 100 µM; ΔTm [18]: -3 °C; ΔTm [19]: 1.2 °C
CCCCCCCCCCCCCCCc1cccc(O)c1C(=O)O [ANACARDIC ACID] | 30 | Active | Active | Active | 5.46 | 4.77 | – | 68 | Emax ([12]; filed as agonist): > 90%
CCCCCCCC/C=C\CCCCCCCC(=O)O [OLEIC ACID] | – | – | Active | – | 4.44 | – | – | 47 | Emax ([5]; filed as agonist): > 90%
CCCCCC/C=C\CCCCCCCc1cccc(OCC(=O)O)c1 | – | – | Active | Active | 4.68 | < 4.30 | Active | 70 | Emax ([5]; filed as agonist): > 90%

The next lines start with results.

Emax [5] [%] | Activity [8] | SMILES | Activity [1] | Activity [2] | pEC50 [3] | pEC50 [4] | Activity [7] | EC50 ([9]; HEK293, filed as agonist) [µM] | also measured
30 | – | CCCCCCCCCCCCCCCc1ccc(C(=O)O)c(OC)c1 | Active | Active | 4.77 | 5.09 | – | – | Emax [12]: 30%
– | Active | CC(C)(Sc1ccc(CCN(CCCCC2CCCCC2)C(=O)NC2CCCCC2)cc1)C(=O)O | – | – | – | – | Active | – | Activity [6]: Active; Activity [13]: Active
30 | Active | CCCCCCCCCCCCCCCc1ccc(C(=O)O)c(O)c1 | Active | – | 5.05 | – | – | – | Activity [13]: Active
30 | – | CCCCCCCCCC(=O)O [DECANOIC ACID] | Active | – | 4.51 | – | – | – | –
30 | Active | CCCCCCCCCCCCCCCc1cccc(OC)c1C(=O)O | Active | – | – | – | – | – | Activity [13]: Active
30 | – | CCCCCCCCCCCCCC(=O)O [MYRISTIC ACID] | Active | – | 4.89 | – | – | – | –
30 | – | CCCCCCCCCCCCCCCCCC(=O)O [STEARIC ACID] | Active | – | 4.40 | – | – | – | –
